PKD1 kinase inh: inhibitors of human PKD1 kinase; inhibition, % (test concentration not listed); 200,000 compounds, 0.056% hits; AID 797; Q15139; PKD1 kinase fluorescence polarization assay
Rad51 HR inh: blocks human Rad51 in homologous recombination. Q06609. hRad51 DNA strand exchange, fluorescence dequenching. inhibition, % at 10 µM. 200,000 compounds, 0.085% hits. AID 1385;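 active = inhibition above 40% at the single screening dose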;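 also: 0% = DMSO control wells and 100% = blanks with heterologous ssDNA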
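Test system: preformed human Rad51 ssDNA filaments. Compound dosing: single dose, 10 µM final compound. Incubation: filaments 15 min 37 °C, then compound 30 min. Technique: FRET fluorescence dequenching, excitation 485 nm, emission 520 nm. Read-out basis: percent inhibition from fluorescence, normalised to plate control and blank means. Benchmarks: plate controls and plate blanks.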
Arbovirus anti: blocks arbovirus infection; 200,000 compounds, 0.37% hits; inhibition, % at 10 µM; arbovirus infection cell-based antiviral screen; in the data active = inhibition above about 30%
Wee1 degr inh: blocks degradation of human Wee1 kinase; HeLa Luc-Wee1K328M stability, luciferase luminescence; 100% = proteasome inhibitor MG132 effect; 220,000 compounds, 1.2% hits; P30291; reporter increase, % at 5 µM; AID 1321;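 active = activation above the mean of all tested compounds plus 3 SD, set per screening run, cut at about 8.8% in these data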;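 also: cells exposed to compound for 20 h before luminescence read; 0% = DMSO alone and 100% = MG132 at 30 µM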
Target sequence (P30291 whole entry K328M): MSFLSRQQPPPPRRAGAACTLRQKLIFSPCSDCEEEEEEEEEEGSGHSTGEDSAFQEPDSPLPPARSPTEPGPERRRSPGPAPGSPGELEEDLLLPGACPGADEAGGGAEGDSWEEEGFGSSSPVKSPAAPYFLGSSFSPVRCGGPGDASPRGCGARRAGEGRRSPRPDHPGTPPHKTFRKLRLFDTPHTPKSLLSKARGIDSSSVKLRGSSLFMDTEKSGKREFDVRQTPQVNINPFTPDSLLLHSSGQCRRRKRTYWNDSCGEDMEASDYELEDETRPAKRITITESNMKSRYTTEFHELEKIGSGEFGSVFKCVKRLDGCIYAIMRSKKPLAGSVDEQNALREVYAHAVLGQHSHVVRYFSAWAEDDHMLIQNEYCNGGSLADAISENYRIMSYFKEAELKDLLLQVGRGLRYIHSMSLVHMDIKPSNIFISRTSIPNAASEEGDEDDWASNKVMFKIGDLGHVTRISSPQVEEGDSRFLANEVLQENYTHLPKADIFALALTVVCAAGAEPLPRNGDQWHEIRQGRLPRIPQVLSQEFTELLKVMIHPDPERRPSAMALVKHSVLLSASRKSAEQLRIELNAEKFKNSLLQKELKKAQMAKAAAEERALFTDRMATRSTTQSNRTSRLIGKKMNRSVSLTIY
L major viab: reduces viability of Leishmania major promastigotes | resazurin fluorescence viability | inhibition, % at 10 µM | 200,000 compounds, 9% hits;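 also: promastigotes grown with compound for 44 hours at 28 °C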
CHOP inh: blocks CHOP induction under ER stress; CHO-K1 CHOP-promoter luciferase, tunicamycin-induced, 15-18 h; inhibition, % at 10 µM; 220,000 compounds, 3.8% hits;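 active = compounds that reduced the stress-induced luciferase reporter signal by more than about 70% of percent inhibition, limit read from the data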;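 also: 0% = tunicamycin plus vehicle and 100% = wells without tunicamycin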
* hit, by the source's call; . = no result shown; ! = not confirmed by another sample. In the library only some 12% were active in any assay of this set; here they are far more common. Rule as the data show it, unless noted: active = inhibition above about 50%; inactive = the rest.

SMILES	PKD1 kinase inh	Rad51 HR inh	Arbovirus anti	Wee1 degr inh	L major viab	CHOP inh
Cc1ccc(NC(=O)CSc2nnc(-c3ccncc3)o2)cc1C	-4	.	4	-2	0	5
COc1ccc(CNCc2cccc(Oc3ccccc3)c2)cc1	5	0	23	2	87*	18
Nc1nc(-c2ccccn2)nc(N)c1Cc1ccccc1F	-3	-7	-23	1	95*	-43
CCN1CCN(C(=O)c2ccc(COc3ccc(Cl)cc3)o2)CC1	-4	-5	-4	2	84*	14
COc1ccc(/C=N/NC(=O)Nc2cccc3nsnc23)c(OC)c1	1	-4	5	-2	-9	47
CC(C)Cc1nnc(NC(=O)c2cc3c(s2)CCC3)s1	.	2	.	1	.	85*
C[C@H]1[C@H](C)CC[C@]2(C(=O)O)CC[C@]3(C)C(=CC[C@@H]4[C@@]5(C)C[C@@H](O)[C@H](O)C(C)(C)[C@@H]5CC[C@]43C)[C@H]12	1	12	-37	1	-10	72*
O=C1c2ccccc2C(=O)c2c1ccc(C(=O)N1CCCCC1)c2NCCO	-6	2	5	1	3	41
CCN(CC)C(=O)c1c2c(nc3ccccc13)-c1ccccc1CC2	-1	-1	-11	-2	62*	26
CCOC(=O)Cc1nnc(NC(=O)c2ccccc2OCC)s1	1	4	78*	0	-1	19
NS(=O)(=O)c1ccc(NC(=O)CN2C(=O)CCC2=O)cc1	.	4	.	-2	.	-6
CCN(c1ccccc1)S(=O)(=O)c1ccc(Cl)c(C(=O)OCC(=O)c2[nH]c(C)c(C(C)=O)c2C)c1	-5	-6	4	2	53*	22
COc1cc(C2Nc3ccc4ncccc4c3C3=C2C(=O)CCC3)ccc1O (stereo not drawn)	-14	7	-3	2	-3	.
Cc1cccc(S(=O)(=O)NCCc2ccccc2)c1	1	-2	7	-2	-9	7
O=[N+]([O-])c1ccccc1/C=N/n1c(-c2cccnc2)n[nH]c1=S	-2	-4	0	2	8	0
O=C1Nc2c(c(=O)[nH]c(=O)n2-c2ccc(F)cc2)C1(NS(=O)(=O)c1ccccc1)C(F)(F)F (stereo not drawn)	.	-41	.	1	.	-12
CC(=O)Nc1ccc2nc(NC(=O)COc3ccccc3C)sc2c1	-9	5	-2	3	9	21
CC(=O)Nc1cccc(OCCCNS(=O)(=O)c2ccc(F)cc2)c1	.	3	.	-2	.	24
Cn1nc(-c2ccc(Cl)cc2)c2cc(C(=O)N3CCOCC3)sc21	3	-5	-8	1	1	41
CCn1c(=O)cc(SCC(=O)N2CCN(c3ccccc3F)CC2)c2ccccc21	-9	-1	-4	-2	53*	12
Cc1ccc(C(=O)OCC(=O)Nc2cc(S(=O)(=O)N3CCOCC3)ccc2C)cc1	-7	-3	2	-3	0	6
CCOC(=O)C1(CC2CCCCO2)CCN(S(=O)(=O)c2c(C)nn(C)c2C)CC1 (stereo not drawn)	-13	4	-4	0	-4	-22
COc1ccc(-n2cccc2/C=C2/NC(=O)N(c3cccc(Cl)c3)C2=O)cc1	9	-7	-4	8.9*	2	20
Fc1ccc(/C=N/Nc2ncnc3nc[nH]c23)cc1F	-2	.	0	4	50*	-4
O=C(O)c1ccc(NC2=C(Cl)C(=O)c3ccccc3C2=O)cc1	.	-7	.	-2	.	34
SMILES	PKD1 kinase inh	Rad51 HR inh	Arbovirus anti	Wee1 degr inh	L major viab	CHOP inh
COc1ccc(-n2c(SCC(=O)NNC(=O)c3ccc(C)cc3)nnc2-c2ccncc2)cc1	7	-5	-1	3	0	11
COC(=O)c1ccc(/C=N/NC(=O)C(=O)NCC2CCCO2)cc1 (stereo not drawn)	.	3	.	0	.	0
CCCCC(c1nnnn1C1CCCC1)N1CCN(C(=O)c2ccco2)CC1 (stereo not drawn)	-7	-7	-3	0	58*	-4
O=[N+]([O-])c1cc2c(cc1/C=N/n1c(-c3ccccn3)n[nH]c1=S)OCO2	4	2	2	2	53*	12
Cc1ccc(OCCNC(=O)C(=O)NCc2ccco2)cc1	-5	4	-15	0	-6	15
Oc1ccc(Cl)cc1-c1cc(-c2ccccc2Cl)[nH]n1	-3	6	13	0	14	-27
Cn1[nH]c(C(F)(F)F)cc1=O	1	-9	8	0	-5	2
CC(C)(C)NCC(O)COc1nsnc1N1CCOCC1 (stereo not drawn)	.	.	.	.	.	-6
Cc1ccc(C(=O)NCC(=O)OCC(=O)N2CCCc3ccccc32)cc1	-16	-5	7	-1	50	12
c1ccc(-c2nc(N3CCCCCC3)c3ccccc3n2)nc1	3	5	-24	1	101*	.
Cc1ccc2nc(SCC(=O)c3ccc4c(c3)OCO4)[nH]c2c1	-4	-3	-1	1	84*	38
CC(C)(C)c1ccccc1OCCOCCSc1ncccn1	-6	-9	16	-4	97*	42
Fc1ccc(Nc2c3c(nc4ccccc24)CCC3)cc1	10	-3	-20	-1	72*	12
O=C1/C(=C/c2cccnc2)SC(=S)N1C1CCS(=O)(=O)C1 (stereo not drawn)	0	.	3	1	92*	44
Cc1ccc[n+](C(C)C(=O)c2ccc(-c3ccccc3)cc2)c1 (stereo not drawn)	-12	4	-10	3	98*	15
O=C(NC1CCS(=O)(=O)C1)C1CCCN(S(=O)(=O)c2ccc(Cl)cc2)C1 (stereo not drawn)	3	8	-1	-2	-7	7
CCN(CC)CCCC(C)NC(=O)c1ccc(C(F)(F)F)cc1 (stereo not drawn)	-4	.	-2	-2	-5	11
O=C(Nc1ccnc(-c2cccnc2)n1)c1cccc(Cl)c1Cl	9	0	-6	-1	4	16
Cc1ccccc1C1C(C#N)=C2N=C(N)c3c(sc4c3CCCCC4)N2C2=C1C(=O)CC(C)(C)C2 (stereo not drawn)	-7	-24	-7	-2	62*	33
O=C(c1ccc(COc2ccccc2Cl)o1)N1CCN(Cc2ccc3c(c2)OCO3)CC1	3	-11	-20	3	90*	73*!
CCOc1ccc(NC(=O)CC2C(=O)N(c3ccccc3)C(=O)N2CCc2cccs2)cc1 (stereo not drawn)	1	0	-3	0	66*	-3
Cn1c(SCC(=O)N2CCc3ccccc3C2)nnc1-c1ccncc1	3	24	3	0	0	-3
COc1cccc(NC(=O)NC2CCCc3ccccc32)c1 (stereo not drawn)	3	.	-5	-1	14	-6
COc1ccc(/C=N/OC(=O)c2ccc(Cl)cc2)c(Cl)c1OC	.	-4	.	2	.	1
